Test results from ChEMBL document CHEMBL1142437, “Constrained analogues of procaine as novel small molecule inhibitors of DNA methyltransferase-1” (J Med Chem, 2008).
Calls of active or inactive are those of the source. The rule behind the calls is not given here.

system: HL-60; assay: Induction of chromosomal satellite repeats demethylation in human HL60 cells at 0.5 mM after 72 hrs; format: functional, cell-based
Procedure, shortened: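 HL60 human myeloid leukemia cells exposed 72 h to 0.5 mM drug in DMSO, DMSO (1%) as control. Methylation of chromosomal satellite repeats (C1S2) assessed by COBRA assay on genomic DNA.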

Structure (SMILES)	Activity
O=[N+]([O-])c1ccc(C2=NC[C@H](CN3CCCC3)O2)cc1	Active
CCN(CC)CCOC(=O)c1ccc(N)cc1	Active

molecular target: DNA (cytosine-5)-methyltransferase 1 (Homo sapiens) (UniProt P26358); assay: Inhibition of human recombinant DNMT1 expressed in Sf9 cells
Sequence (P26358 whole entry): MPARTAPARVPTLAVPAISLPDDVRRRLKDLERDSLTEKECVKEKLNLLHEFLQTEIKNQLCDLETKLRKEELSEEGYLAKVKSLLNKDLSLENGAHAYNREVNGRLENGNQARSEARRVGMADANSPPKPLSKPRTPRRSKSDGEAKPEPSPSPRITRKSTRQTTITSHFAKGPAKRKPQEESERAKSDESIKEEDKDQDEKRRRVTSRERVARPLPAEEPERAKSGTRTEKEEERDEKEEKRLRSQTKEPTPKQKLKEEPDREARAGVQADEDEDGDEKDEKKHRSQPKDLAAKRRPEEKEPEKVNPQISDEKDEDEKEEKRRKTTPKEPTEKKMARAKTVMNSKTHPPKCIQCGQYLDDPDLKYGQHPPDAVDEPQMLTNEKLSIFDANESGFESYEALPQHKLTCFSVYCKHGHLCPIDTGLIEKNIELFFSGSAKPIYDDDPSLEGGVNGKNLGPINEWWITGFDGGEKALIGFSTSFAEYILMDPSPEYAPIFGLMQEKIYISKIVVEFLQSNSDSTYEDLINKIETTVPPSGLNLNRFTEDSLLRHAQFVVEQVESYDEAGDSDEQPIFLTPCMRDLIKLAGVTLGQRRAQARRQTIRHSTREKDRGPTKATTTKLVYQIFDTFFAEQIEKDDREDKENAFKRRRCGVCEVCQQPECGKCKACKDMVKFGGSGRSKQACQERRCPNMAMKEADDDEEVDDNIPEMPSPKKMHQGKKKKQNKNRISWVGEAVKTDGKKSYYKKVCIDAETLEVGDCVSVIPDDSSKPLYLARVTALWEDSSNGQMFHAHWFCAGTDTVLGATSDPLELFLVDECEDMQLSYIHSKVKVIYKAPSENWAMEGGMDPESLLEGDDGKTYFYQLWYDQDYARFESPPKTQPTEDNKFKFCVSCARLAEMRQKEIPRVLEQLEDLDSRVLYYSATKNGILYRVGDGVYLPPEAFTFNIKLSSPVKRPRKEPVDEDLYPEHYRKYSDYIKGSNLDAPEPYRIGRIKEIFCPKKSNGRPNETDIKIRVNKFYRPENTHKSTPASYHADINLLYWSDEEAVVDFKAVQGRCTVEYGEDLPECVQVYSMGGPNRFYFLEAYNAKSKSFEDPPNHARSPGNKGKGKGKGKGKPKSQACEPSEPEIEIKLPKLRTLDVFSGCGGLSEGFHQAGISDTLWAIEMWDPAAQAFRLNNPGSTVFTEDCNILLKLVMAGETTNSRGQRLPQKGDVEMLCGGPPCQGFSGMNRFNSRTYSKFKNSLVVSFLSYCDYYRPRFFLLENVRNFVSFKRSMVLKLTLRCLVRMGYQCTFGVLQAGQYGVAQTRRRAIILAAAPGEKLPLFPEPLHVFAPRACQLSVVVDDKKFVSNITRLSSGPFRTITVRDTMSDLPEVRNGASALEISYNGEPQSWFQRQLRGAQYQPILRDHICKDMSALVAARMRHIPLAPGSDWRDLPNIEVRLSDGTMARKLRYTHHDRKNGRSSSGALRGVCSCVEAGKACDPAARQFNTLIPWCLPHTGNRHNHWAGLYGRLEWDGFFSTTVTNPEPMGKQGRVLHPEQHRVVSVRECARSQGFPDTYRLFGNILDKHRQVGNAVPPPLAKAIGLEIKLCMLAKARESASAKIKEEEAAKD

Activity	Structure (SMILES)
Active	O=[N+]([O-])c1ccc(C2=NC[C@H](CN3CCCC3)O2)cc1
Active	O=[N+]([O-])c1ccc(C2=N[C@@H](CN3CCCC3)CO2)cc1
Active	O=[N+]([O-])c1ccc(C2=N[C@H](CN3CCCC3)CO2)cc1
Active	CCN(CC)C[C@H]1COC(c2ccc([N+](=O)[O-])cc2)=N1
Active	CCN(CC)C[C@H]1CN=C(c2ccc([N+](=O)[O-])cc2)O1
Active	CCN(CC)C[C@@H]1COC(c2ccc([N+](=O)[O-])cc2)=N1
Active	CCN(CC)C[C@@H]1CN=C(c2ccc([N+](=O)[O-])cc2)O1
